# Compound activity deposited in PubChem BioAssay by several laboratories.
# A selection: hits, their analogues and other compounds. The true share with any hit is near 4.6%.
# Pemphigus Ab inh: inhibitors of pemphigus antibody binding to DSG3, primary screen, biochemical, bead-based, flow cytometry, scFv-GFP | Desmoglein-3 (Homo sapiens), P32926 | DSG3-coupled beads, scFv-anti-DSG3-GFP binding; stronger effect = lower value | binding (percent of control), % at 10 µM | actives 0.48% (n = 310,000) | AID 588358, 2011;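 active means binding more than 3 SD below its plate's average and above zero; inconclusive means below that plate limit but binding exactly zero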;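 further: hits lower antibody fragment binding to DSG3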
# NALP1 inh: NALP1 inflammasome inhibitors in reconstituted yeast, colorimetric, S. cerevisiae, triplicate retest | S. cerevisiae NALP1/ASC/caspase-1 growth, X-gal OD620, 72 h | inhibition, % at 10 µM | actives 0.61% (n = 280,000); in the data active means inhibition mostly above about 24%, no sharp cut-off; inactive means mostly below about 32%
# NALP3 yeast inh: NALP3 inflammasome inhibitors in reconstituted yeast, primary screen, luminescence, uHTS. inhibition, % at 10 µM. AID 2825, 2010. Yeast reconstituted NLRP3/ASC/caspase-1, beta-gal luminescence, 24 h. actives 0.39% (n = 330,000);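 active means inhibition of 50% or more; inactive means inhibition below 50%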;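 further: plate controls were induced DMSO wells for no effect and uninduced yeast grown without galactose for full effect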
# Arr AP2 block: inhibitors of beta-arrestin/AP2 binding, primary screen, biochemical, GPCR trafficking, flow cytometry; FITC-arrestin peptide / GST-AP2 beads; AP2 beta2 appendage carries R879A mutation; AID 504490, 2011; inhibition, % at 10 µM; beta-arrestin 1 C-terminal peptide binding to AP2 beta2-adaptin appendage (human); actives 0.31% (n = 340,000);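 active means inhibition above a set limit, near 3 SD of compounds lacking own fluorescence, cut at about 54% in these data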;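 further: plate controls were DMSO wells for no effect and 5 µM unlabelled arrestin peptide for full effect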
#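 Assay system: GST-AP2 R879A bound to glutathione beads, E. coli-expressed; Medium: PBS with 0.05% Tween 20 and 0.1% BSA; Also added: fluorescein-tagged arrestin peptide at 50 nM final; Timing: 12 min plus 1 h, RT; Measured by: flow cytometry, FL1 (488/535 nm); Evaluation: percent drop in bead-associated FITC signal.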
# PolyA inh: polyadenylation inhibitors in yeast reporter cells, primary screen, luminescence, S. cerevisiae | activity score, % at 12 µM | actives 0.02% (n = 300,000) | S. cerevisiae SKY197-pL101 polyadenylation reporter, beta-gal luminescence; efflux-impaired pdr1/pdr3 knockout yeast; score 100 = 6 SD above DMSO;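 active means lowest replicate activity score at least 50, where 100 means six control SD above control mean; inconclusive means lowest score under 50 but half or more replicates reach 50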;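 further: yeast exposed to compound for 9 h at 30 °C; higher score means more reporter readthrough which indicates perturbed polyadenylation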
# ALR H2O2 inh: inhibitors of human ALR sulfhydryl oxidase, primary screen, biochemical, H2O2 detection, HRP-luminol luminescence, single point; FAD-linked sulfhydryl oxidase ALR (Homo sapiens), P55789; purified ALR, DTT oxidation; inhibition, % (concentration not given with the values); actives 3.8% (n = 290,000);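 active means mean replicate inhibition above about 79%, with every replicate also reaching it, limit read from the data; inconclusive means only one of the two criteria met; inactive means mean below limit and not every replicate reaching it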
# The depositor's hits bear a star; u = inconclusive; x = no result given.
SMILES,Pemphigus Ab inh,NALP1 inh,NALP3 yeast inh,Arr AP2 block,PolyA inh,ALR H2O2 inh
O=C(Cc1ccc(F)cc1)N1CCN=C1SCc1ccc([N+](=O)[O-])cc1,97,5,6,7,19,99*
O=C(O)CCc1ccc(-c2ccc(Cl)cc2)o1,x,0,26,20,-43,97*
CN(C)c1cccc(/C=C(\C#N)c2ccccc2)c1,104,5,19,-5,1,99*
CC(=O)Nc1cccc(N=NN2CCOCC2)c1,102,8,22,-6,-10,7
C/C(=N\NC(=O)c1cc(O)ccc1O)c1cccc(NC(=O)c2cccc(Cl)c2)c1,99,12,18,-3,-4,90*
O=C(CSc1nnc(CNC(=O)c2cccs2)o1)Nc1cccc(C(F)(F)F)c1,108,7,-2,5,14,-1
CN(C)c1ccc(/C=N/N2C(=O)c3ccccc3C2=O)cc1,90,x,7,3,3,1
COc1ccc(/C=C/C(=O)NC(=S)NNC(=O)c2ccco2)cc1OC,86,x,-9,14,6,85*
Cc1ccc(C(=O)N2CCN(c3ccccc3Cl)CC2)cc1[N+](=O)[O-],101,38*,11,-10,-55,-9
CCc1ccc2[nH]c(=O)c(CN(CCN(C)C)C(=S)NCc3ccco3)cc2c1,86,22,0,38,11,-16
Cc1cccc(NC(=O)c2ccc(S(=O)(=O)NCc3cccnc3)cc2)c1,x,0,26,-4,1,-1
Cc1ccc(NC(=O)CCNC(=O)c2ccc(Cl)cc2)nc1,101,22,12,-3,20,3
Cc1cc(C)c(OCCCn2ccnc2)c(C)c1,99,10,-3,-4,-13,4
CCCCOc1ccc(C(C)NC(=O)CCS(=O)(=O)Cc2ccccc2Cl)cc1 (stereo not given),13*,24,19,24,19,x
Oc1ccc(/C=N/Nc2cccc3cccnc23)c(O)c1,124,26,36,3,-22,84*
Cn1cccc1C(C#N)c1ncc(C(F)(F)F)cc1Cl (stereo not given),96,-80,-14,2,-26,-2
N#CC1CCN(C(=O)c2ccc3c(Cl)c4c(nc3c2)CCCC4)CC1,71,9,-1,-3,16,58
CCN(CC)c1ccc(NC(=O)COC(=O)/C=C/c2nc3ccccc3s2)cc1,88,38,6,0,8,99*
Cc1cc(C)cc(NC(=S)N2CCN(S(=O)(=O)c3ccccc3)CC2)c1,110,-1,24,-1,x,-8
COc1ccc(-n2c(SC)nc3sc4c(c3c2=O)CCN(C)C4)cc1,103,16,21,19,12,x
OCC1CCCN(Cc2ccc(-c3ccccc3)cc2)C1 (stereo not given),99,34*,21,13,-39,99*
COc1ccc(C(=O)Nc2cc(C(=O)c3ccccc3)c(C)oc2=O)cc1,106,-4,22,9,10,14
CCN(CC)c1ccc2c(C)c(CN3CCOCC3)c(=O)oc2c1,x,7,4,-8,5,13
C/C(=N\NC(=O)c1cc(Br)ccc1O)c1ccccn1,x,-4,23,8,-2,85*
Cc1cc([N+](=O)[O-])nn1Cc1ccc(C(=O)N/N=C/c2ccc(O)cc2O)cc1,118,33,-3,-2,-4,14
SMILES,Pemphigus Ab inh,NALP1 inh,NALP3 yeast inh,Arr AP2 block,PolyA inh,ALR H2O2 inh
CCCCN(CC)c1nc(-c2ccncc2)nc2ccccc12,107,20,30,24,-3,x
OCCNc1nc(Nc2ccc(O)cc2)nc2ccccc12,105,x,25,7,0,99*
CCN1CCN(C(=O)CS(=O)Cc2nc(-c3ccc(OC)cc3)oc2C)CC1 (stereo not given),116,-20,-11,4,-1,99*
O=C(COC(=O)COc1ccc(Cl)cc1Br)NC1CCCC1,105,x,x,x,x,x
O=c1c(-c2ccco2)[n+]([O-])c2ccccc2n1OCc1ccccc1F,x,22,-13,-1,-12,97*
O=C(c1ccc(CS(=O)Cc2ccc(Cl)cc2)o1)N1CCN(c2ccccn2)CC1 (stereo not given),104,20,9,17,-4,-3
CCN(CC)c1ccc(/C=N/N2C(=O)c3ccccc3C2=O)cc1,63*,1,8,33,7,17
O=C(CSc1nc(=O)n(CCCN2CCOCC2)c2c1CCCC2)Nc1ccc(F)cc1,88,x,4,-15,-13,28
Cc1cc(C)cc(NC(=O)Cc2ccc(S(=O)(=O)N3CCCC3)s2)c1,103,x,10,3,x,-5
Nc1c(C=C2C=CC(=O)C=C2)c(=O)nc2sc(CC(=O)N3CCCCC3)nn12,106,0,8,17,-2,x
COc1ccc(C(=O)CCC(=O)N2CCN(c3ccc(N4CCOCC4)nn3)CC2)cc1,104,16,5,6,5,30
COc1ccc(N=Nc2c(N)n[nH]c2N)cc1,86,0,18,-3,-13,78*
Nc1nnc(SCC(=O)N2CCCCC2)s1,107,8,13,3,11,x
O=C(CCSc1ccc(Cl)cc1)N1CCN(c2ccc(O)cc2)CC1,99,6,44,32,-25,100*
C/C(Cl)=C/Cn1c(NCCN(C)C)nc2c1c(=O)n(C)c(=O)n2C,103,29,0,1,23,3
COc1ccccc1N1CCN(C(c2cccs2)C(C)NC(=O)C(=O)N2CCCCC2)CC1 (stereo not given),106,22,9,11,17,74
Cc1ccc2nc(SCC(=O)Nc3ccc(C)c([N+](=O)[O-])c3)[nH]c2c1,100,13,-4,4,8,87*
O=C(CSc1nc2scc(-c3ccco3)c2c(=O)n1-c1ccccc1)NCC1CCCO1 (stereo not given),98,16,5,1,7,96*
Cc1nc2sccn2c(=O)c1S(=O)(=O)NCCc1ccc(Cl)cc1,-7.6*,20,11,-5,24,0
COCCCn1c(=S)[nH]c2sc3c(c2c1=O)CCCS3,x,7,-4,36,19,99*
Oc1ccc(O)c(-c2cnns2)c1,x,39,x,17,-2,99*
CCOC(=O)CSC(=S)NC(=O)c1ccc(OC)cc1,96,9,9,-4,-25,100*
CCn1cnc2sc(C(=O)N3CCN(c4ccc(OC)cc4)CC3)c(C)c2c1=O,85,16,22,-14,-9,81*
